Bioassay records from PubChem BioAssay.
WT yeast gro inh = growth inhibition of WT yeast, mitochondrial fusion screen. mitochondrial fusion phenotypic screen, WT strain. inhibition, % at 10 µM. 2.1% of 190,000 active. AID 1362; in the data active means inhibition above about 58%; tested in S. cerevisiae
Diaphorase act = counter-screen for diaphorase-based assays: diaphorase activators and chemical reducers | Diaphorase/resazurin coupled assay, resorufin fluorescence, 16 min; hits give high values; 1 = vehicle wells, 0 = NADH-free wells | activation factor at 20 µM | 0.005% of 190,000 active;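 active means diaphorase activity raised at least twofold by the compound at 20 µM; inactive means activation factor below 2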
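System – purified diaphorase enzyme from Clostridium kluyveri · Input – enzyme 0.07 U/mL final · Also added – final NADH 0.114 mM, resazurin 0.1 mM · Measured by – fluorescence of resorufin, 544 nm excitation, 590 nm emission · Timing – 16 min enzyme reaction, ambient temperature · Measure – resorufin increase flagging diaphorase activators or reducers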
ROMK mod = human ROMK K+ channel modulation, primary screen; P48048; Tet-inducible ROMK, thallium flux fluorescence; actives lie on both sides; B-score at 10 µM; 2% of 130,000 active; AID 1918;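 active means signal ratio slope over the read window, or its plate-corrected B-score, at least 3 SD from the plate mean, either direction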;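 further: B-score of the F/F0 ratio slope over 7 to 12 s after thallium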
Lmaj promast = reduces viability of Leishmania major promastigotes | resazurin fluorescence viability | inhibition, % at 10 µM | 9% of 200,000 active; in the data active means inhibition above about 50%;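 further: promastigotes grown with compound for 44 hours at 28 °C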
Diaph inh CS = counter-screen for diaphorase-based assays: diaphorase inhibitors and chemical oxidizers; diaphorase resazurin-to-resorufin fluorescence, NADH, 16 min; bacterial (C. kluyveri) enzyme, not human; inhibition, % at 20 µM; 0.69% of 190,000 active; AID 1217;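 active means primary screen inhibition at 20 µM above a set limit, cut at about 50% in these data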
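Assay system: diaphorase enzyme from Clostridium kluyveri; Input: enzyme working solution with 0.14 U/mL diaphorase; Timing: 16 min at room temperature; Technique: resorufin fluorescence, excitation 544 nm, emission 590 nm; Benchmarks: positive control minus NADH, DMSO neutral control.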
KCC2 mod = modulates chloride dependent transport by human KCC2; 2.2% of 190,000 active; AID 1456; KCC2 cells, thallium flux FluoZin-2 fluorescence; B-score of Tl+ flux slope (higher = more flux/activation; lower = inhibition) at 10 µM;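 active means thallium flux slope and its plate-corrected score both differing from the plate sample mean at a set confidence after two filtering rounds, in either direction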;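 further: slope of fluorescence scaled to starting intensity during 10 to 20 s after thallium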
Target sequence (Q9H2X9 whole entry, looked up): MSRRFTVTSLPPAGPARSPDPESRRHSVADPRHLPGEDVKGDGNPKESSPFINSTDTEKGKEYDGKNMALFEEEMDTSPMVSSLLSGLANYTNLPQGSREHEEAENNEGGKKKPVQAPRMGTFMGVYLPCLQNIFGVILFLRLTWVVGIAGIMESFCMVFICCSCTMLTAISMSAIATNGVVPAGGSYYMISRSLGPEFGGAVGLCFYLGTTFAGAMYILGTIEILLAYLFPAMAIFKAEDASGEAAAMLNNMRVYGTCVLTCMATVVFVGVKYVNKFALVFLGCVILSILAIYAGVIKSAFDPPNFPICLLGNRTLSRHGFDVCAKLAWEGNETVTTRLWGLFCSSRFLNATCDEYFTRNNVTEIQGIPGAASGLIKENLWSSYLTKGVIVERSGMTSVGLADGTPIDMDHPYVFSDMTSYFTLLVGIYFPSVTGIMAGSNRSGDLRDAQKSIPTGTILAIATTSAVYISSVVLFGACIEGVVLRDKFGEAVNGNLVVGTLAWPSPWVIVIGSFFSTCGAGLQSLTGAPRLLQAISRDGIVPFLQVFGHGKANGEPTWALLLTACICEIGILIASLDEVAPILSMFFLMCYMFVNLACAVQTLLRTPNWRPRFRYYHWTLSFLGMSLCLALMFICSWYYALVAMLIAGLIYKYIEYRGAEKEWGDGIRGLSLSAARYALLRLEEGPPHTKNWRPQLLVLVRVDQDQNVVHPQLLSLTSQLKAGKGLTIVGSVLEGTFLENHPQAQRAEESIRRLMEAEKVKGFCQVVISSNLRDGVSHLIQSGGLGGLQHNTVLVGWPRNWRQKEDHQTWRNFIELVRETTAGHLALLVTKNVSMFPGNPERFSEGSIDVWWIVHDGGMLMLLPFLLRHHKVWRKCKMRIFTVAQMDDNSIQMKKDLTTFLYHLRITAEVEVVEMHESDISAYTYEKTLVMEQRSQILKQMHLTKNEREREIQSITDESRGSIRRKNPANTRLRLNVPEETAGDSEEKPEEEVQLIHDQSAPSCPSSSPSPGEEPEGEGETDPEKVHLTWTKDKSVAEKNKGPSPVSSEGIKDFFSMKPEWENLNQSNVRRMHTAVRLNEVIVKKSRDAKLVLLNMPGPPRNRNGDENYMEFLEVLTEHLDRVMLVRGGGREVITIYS
L major 1uM = inhibitors of Leishmania major promastigote growth, repeat at 1 uM. 13% of 1,100 active. shares compounds with Lmaj promast. inhibition, % at 1 µM. L. major promastigote growth, resazurin fluorescence, 48 h;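 active means inhibition above about 50% in both repeat tests, limit read from the data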
A number is an active result; . = inactive; / = no result given. This is a sample that favours compounds with a hit; in the whole collection about 12% have one here.

SMILES	WT yeast gro inh	Diaphorase act	ROMK mod	Lmaj promast	Diaph inh CS	KCC2 mod	L major 1uM
COc1cc(CNc2ccc3[nH]c(=O)[nH]c3c2)ccc1OCC(=O)NC(C)(C)C	.	.	.	.	69	/	/
CCCCn1c(N)c(N(CC)C(=O)c2cccc(OC)c2)c(=O)[nH]c1=O	.	.	.	.	.	.	/
CCN(CC)CCn1c2ccccc2c2cnc(N)c(C#N)c21	.	.	/	100.3	.	.	.
CN1CCCN(C2C3CC4CC(C3)CC2C4)CC1 (centres undefined)	.	.	/	52	.	.	.
CCOC(=O)CNC(=O)Cn1cnc2ccc(S(=O)(=O)N3CCC(C)CC3)cc2c1=O	.	.	.	.	.	/	/
CCOC(=O)C1=C(c2ccccc2)O/C(=C(/C#N)C(F)(F)F)S1	.	.	.	74	.	.	.
COCCn1c(SCC(=O)N(C)C2CCS(=O)(=O)C2)nc2ccccc2c1=O (centres undefined)	.	.	.	.	.	.	/
CN(C(=O)CSc1nc(N)c2c3c(sc2n1)CSC(C)(C)C3)c1ccccc1	.	.	/	.	.	.	/
Cc1ccc(OC(C)c2nnc(N)s2)cc1Cl (centres undefined)	.	.	.	100	.	.	.
COc1ccc(C2SCC(=O)N2c2nnc(C34CC5CC(CC(C5)C3)C4)s2)cc1 (centres undefined)	.	.	.	98.4	.	.	.
c1ccc2c(-c3c[nH]c4ccccc34)c3ccccc3nc2c1	78.7	.	/	54.8	.	.	.
O=S(=O)(NC1CC1)c1cccc(S(=O)(=O)N2CCCC2)c1	.	.	.	.	.	/	/
S=C(Nc1ccc(Br)cc1)N1CCCC1	.	.	.	.	.	.	/
Cc1ccc2nc3c(cc(C(=O)NCc4ccco4)c(=N)n3Cc3ccco3)c(=O)n2c1	.	/	.	.	/	/	/
CC1(CCc2ccccc2)NC(=S)N(c2ccccc2)N1 (centres undefined)	.	.	.	70	.	.	.
O=C(NCc1ccco1)C1(c2ccc(Br)cc2)CCCC1	.	.	/	.	.	/	/
O[C@H]1COC2C1OC[C@@H]2O (some centres undefined)	.	.	/	.	.	.	/
CCCCCOc1ccc(Br)cc1/C(C)=N/NC1=NCCN1	.	.	/	100.4	.	.	.
O=C(CSc1nnc(-c2ccc(C(F)(F)F)cn2)s1)c1ccc(Cl)cc1	/	/	/	/	/	.	/
O=C1C(=O)c2c(C(=O)c3ccccc3)coc2-c2ccccc21	.	.	.	100	62	.	61
O=C(c1nc2ccccn2c1CN1CCCC(c2nc3ccccc3o2)C1)N1CCCC1 (centres undefined)	.	.	.	.	.	.	/
COc1ccc(CCNC(=O)Cc2ccc(OCc3ccccc3)c(OC)c2[N+](=O)[O-])cc1OCc1ccccc1	.	.	.	.	.	.	/
C(=C\c1nnc2c3ccccc3ncn12)/c1ccccc1	.	.	/	55	.	.	.
COc1cccc(C(=O)N(Cc2ccc3c(c2)OCO3)Cc2nc3ccccc3c(=O)[nH]2)c1	.	.	.	81.6	.	/	.
COC(=O)CCNS(=O)(=O)c1ccc2ccccc2c1	.	.	.	.	.	.	/
SMILES	WT yeast gro inh	Diaphorase act	ROMK mod	Lmaj promast	Diaph inh CS	KCC2 mod	L major 1uM
O=C1Nc2ccccc2N(O)N1c1cc(-c2ccccc2)[nH]n1	.	.	.	.	.	.	/
O=S(=O)(c1ccccc1)c1nc(NCc2cccnc2)sc1Cl	.	.	.	.	.	.	/
COC(=O)C1=NNC2(c3ccc(C)cc3)C(=O)N(c3ccc(C)cc3)C(=O)C12 (centres undefined)	.	.	.	.	.	.	/
Cc1occc1C(=O)NNC(=O)C1CCCCC1	.	.	.	72	.	.	.
COC(=O)C(Cc1cnc(Cl)s1)(C(=O)OC)c1ccc([N+](=O)[O-])cc1[N+](=O)[O-]	.	.	.	63	.	.	.
Cc1ccc2c(c1)nnn2C1CCN(S(=O)(=O)c2ccc3ccccc3c2)CC1	.	.	/	.	.	.	/
O=c1c2ccccc2nc(CSc2ncnc3nc[nH]c23)n1-c1cccc(C(F)(F)F)c1	.	.	/	.	.	.	/
O=C(NC1CC1)C1=C[C@@H](c2ccc3c(c2)OCO3)C[C@@H](OCc2ccc(CO)cc2)O1	.	.	/	.	.	.	/
CCCn1c(=O)c(C(=O)Nc2ccccc2C(=O)OCC)c(O)c2ccccc21	.	.	.	.	.	.	/
C=CCOc1ccc2c(c1)c(S(=O)(=O)c1ccc(C)cc1)cn2COC	.	.	/	88	.	.	.
CN(C)c1ccnc(SCc2ccccc2Cl)c1C#N	.	.	/	.	.	.	/
CCOC(=O)C1CCN(C(=S)Nc2cc(OC)c(OC)cc2C(=O)OC)CC1	.	.	.	61	.	.	.
CN(C)c1cc[n+](Cc2c(Cl)cccc2Cl)cc1	.	.	.	84	.	.	.
COCCN(C(=S)Nc1cc(C)cc(C)c1)C(C)c1cccs1 (centres undefined)	.	.	.	.	.	.	/
Cc1ccc2cc(C)c(Sc3nnnn3-c3ccccc3)nc2c1	.	.	/	60	.	.	.
CCOC(=O)C1CN(S(=O)(=O)c2ccc(C)cc2)C1	.	.	/	.	.	/	/
O=C(NCCCn1ccnc1)Nc1ccc(Cl)c(Cl)c1	.	.	/	95.5	.	.	/
CC(C)(C)NC(=S)NNC(=O)c1cccc(Br)c1	.	.	.	.	.	.	/
CCn1cc(S(=O)(=O)c2ccc(C)cc2)[nH]c1=O	.	.	.	.	.	.	/
O=C(CC1CCCCC1)N1CCC(c2nc(-c3ccc(S(=O)(=O)N4CCCC4)cc3)no2)CC1	.	.	/	65.8	.	.	.
CSc1c2c(nc3ncnn13)CCC2	.	.	.	51	.	.	.
Cc1ccc(C(O)P(=O)(OC2CCCCC2)OC2CCCCC2)cc1 (centres undefined)	.	.	.	89.3	.	.	.
COC(=O)C1=CC(C(=O)c2cccs2)=NN(c2ccc(OC)cc2)C1C(=O)OC (centres undefined)	.	.	.	.	.	.	/
CC(C)Cn1nc(NC(=O)C2CCCO2)c2cc3ccccc3nc21 (centres undefined)	.	.	/	62.8	.	.	.
Cc1cc(OCCN2CCCCC2)nc2ccccc12	/	.	.	89	.	.	.
CCOC(=O)C1=C(C)N(C)C(=S)NC1c1ccc(Cl)cc1Cl (centres undefined)	.	.	/	.	.	.	/
